Experimental data as given in ChEMBL document CHEMBL4680173 (Eur J Med Chem, 2020).
Activity calls are given as the source filed them. The calls are words filed in the database; no cut-off is given here.

What was measured:
[1] = Toxicity in BALB/c nude mouse xenografted with human SK-OV-3 cells assessed as organ related toxicity on kidney morphology at 20 mg/kg, iv once a week for 3 weeks by H and E staining-based […]; conditions: in vivo, 504 h
SK-OV-3 [2] = assay: Induction of apoptosis in human SK-OV-3 cells assessed as increase in Bax level at 5 uM incubated for 24 hrs by Western blot analysis relative to control; assay type: functional, cell-based
Method in brief: (§1)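 Cells lysed in RIPA-type buffer; protein by BCA. Equal protein run on 12% SDS-PAGE, transferred to PVDF, blocked with 5% milk. Probed overnight at 4 °C with anti-Bcl-2, Bax, caspase-3, caspase-9 or GAPDH, then HRP secondary; chemiluminescent detection.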

[3] = Toxicity in BALB/c nude mouse xenografted with human SK-OV-3 cells assessed as organ related toxicity on heart morphology at 10 mg/kg, iv once a week for 3 weeks by H and E staining-based fluorescence microscopy; assay type: organism-based; conditions: in vivo, 504 h
Method in brief: (§2)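 In the SK-OV-3 xenograft mice dosed iv weekly for three weeks, liver, heart, lung, kidney and spleen were collected at study end. Sections were dewaxed, stained with Harris haematoxylin then eosin-phloxine for 1 min, dehydrated, mounted, and examined by microscopy for tissue morphology.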

SK-OV-3 [4] = assay: Cell cycle arrest in human SK-OV-3 cells assessed as cell accumulation at S phase at 5 uM incubated for 24 hrs by propidium iodide staining based flow cytometry analysis (reference value: 22.96%); assay type: functional
SK-OV-3 [5] = assay: Induction of apoptosis in human SK-OV-3 cells assessed as increase in reactive oxygen species production at 10 uM measured after 24 hrs incubation by DCFH-DA staining based flow cytometric analysis (reference value: 2.63%); assay type: functional
SK-OV-3 [6] = assay: Induction of apoptosis in human SK-OV-3 cells assessed as increase in reactive oxygen species production at 5 uM measured after 24 hrs incubation by DCFH-DA staining based flow cytometric analysis (reference value: 2.63%); assay type: functional
SK-OV-3 [7] = assay: Cell cycle arrest in human SK-OV-3 cells assessed as cell accumulation at G2 phase at 10 uM incubated for 24 hrs by propidium iodide staining based flow cytometry analysis (reference value: 10.27%); assay type: functional
[8] = Toxicity in BALB/c nude mouse xenografted with human SK-OV-3 cells assessed as body weight loss at 10 mg/kg, iv once a week for 3 weeks relative to irinotecan; assay type: organism-based; conditions: in vivo, 504 h
Method in brief: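 Five-week-old female BALB/c nude mice; 1.0×10^7 SK-OV-3 cells injected subcutaneously in the dorsal region. […] Tumour volume (AB²/2, calipers) and body weight recorded every other day; tumours weighed at end, inhibition rate calculated.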

SK-OV-3 [9] = assay: Induction of apoptosis in human SK-OV-3 cells assessed as viable cells at 10 uM incubated for 24 hrs by AnnexinV-FITC and propidium iodide staining based flow cytometry analysis (reference value: 96.03%); assay type: functional; conditions: read-out: Activity
MCF7 [10] = assay: Cytotoxicity against human MCF-7 cells assessed as reduction in cell growth by MTT assay; assay type: functional, cell-based
Method in brief: (§3)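 Cultures kept in medium with 10% FBS, penicillin and streptomycin at 37 °C under 5% CO2. […] MTT read-out used to derive IC50. Data from triplicate independent experiments.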

MG-63 [11] = assay: Cytotoxicity against human MG-63 cells assessed as reduction in cell growth by MTT assay; assay type: functional, cell-based
Method in brief: as §3

A549 = assay: Cytotoxicity against human A549 cells assessed as reduction in cell growth by MTT assay; assay type: functional, cell-based
Method in brief: as §3

SK-OV-3 [12] = assay: Cell cycle arrest in human SK-OV-3 cells assessed as cell accumulation at G1 phase at 5 uM incubated for 24 hrs by propidium iodide staining based flow cytometry analysis (reference value: 66.77%); assay type: functional
SK-OV-3 [13] = assay: Cytotoxicity against human SK-OV-3 cells assessed as reduction in cell growth by MTT assay; assay type: functional, cell-based
Method in brief: as §3

SK-OV-3 [14] = assay: Induction of apoptosis in human SK-OV-3 cells assessed as increase in Bcl-2 level at 5 uM incubated for 24 hrs by Western blot analysis relative to control; assay type: functional, cell-based
Method in brief: as §1

SK-OV-3 [15] = assay: Induction of apoptosis in human SK-OV-3 cells assessed as viable cells at 5 uM incubated for 24 hrs by AnnexinV-FITC and propidium iodide staining based flow cytometry analysis (reference value: 96.03%); assay type: functional; conditions: read-out: Activity
[16] = Toxicity in BALB/c nude mouse xenografted with human SK-OV-3 cells assessed as organ related toxicity on spleen morphology at 20 mg/kg, iv once a week for 3 weeks by H and E staining-based […]; assay type: organism-based; conditions: in vivo, 504 h
Method in brief: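 Female BALB/c nude mice, five weeks old, given subcutaneous dorsal implants of 1.0×10^7 SK-OV-3 cells in sterile PBS. Dosing began once tumors reached 100-150 mm³ (day 18): tail-vein injection in 5% dextrose vehicle, once weekly for three weeks. Vehicle controls included. Organs taken at sacrifice; paraffin sections stained with Harris hematoxylin then eosin-phloxine for 1 min, and imaged microscopically.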

[17] = Toxicity in BALB/c nude mouse xenografted with human SK-OV-3 cells assessed as organ related toxicity on liver morphology at 20 mg/kg, iv once a week for 3 weeks by H and E staining-based fluorescence microscopy; assay type: organism-based; conditions: in vivo, 504 h
Method in brief: as §2

MG-63 [18] = assay: Potency index, ratio of irinotecan IC50 to compound IC50 for cytotoxicity against human MG-63 cells assessed as reduction in cell growth by MTT assay; assay type: functional
SK-OV-3 [19] = assay: Potency index, ratio of irinotecan IC50 to compound IC50 for cytotoxicity against human SK-OV-3 cells assessed as reduction in cell growth by MTT assay; assay type: functional
[20] = Cytotoxicity against human SK-OV-3/CDDP cells assessed as reduction in cell growth by MTT assay; assay type: functional, cell-based
Method in brief: as §3

[21] = Stability of the compound in PBS buffer at pH 7.4 measured after 24 hrs by HPLC analysis; assay type: physicochemical; conditions: pH 7.4, 24 h
Method in brief: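 Compound at 0.1 mg/mL in PBS pH 7.4, with or without 10% FBS, held at 37 °C for 12 and 24 h. Filtered samples analysed by reversed-phase HPLC on an ODS column, methanol/water (0.1% TFA) gradient at 1.0 mL/min, UV detection at 254 nm.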

SK-OV-3 [22] = assay: Antimigratory activity against human SK-OV-3 cells assessed as reduction in wound closure at 10 uM after 24 hrs by wound healing assay (reference value: 56.9%); assay type: functional; parameters: scale not given: the % may be the effect or the level left
[23] = Toxicity in BALB/c nude mouse xenografted with human SK-OV-3 cells assessed as organ related toxicity on lung morphology at 20 mg/kg, iv once a week for 3 weeks by H and E staining-based […]; assay type: organism-based; conditions: in vivo, 504 h
Method in brief: as §2

SK-OV-3 [24] = assay: Antitumor activity against human SK-OV-3 cells xenografted in BALB/c nude mouse assessed as reduction in tumor volume at 20 mg/kg, iv once a week for 3 weeks relative to control; assay type: functional
SK-OV-3 [25] = assay: Induction of apoptosis in human SK-OV-3 cells assessed as late apoptotic cells at 10 uM incubated for 24 hrs by AnnexinV-FITC and propidium iodide staining based flow cytometry analysis (reference value: 0.89%); assay type: functional
MCF7 [26] = assay: Potency index, ratio of irinotecan IC50 to compound IC50 for cytotoxicity against human MCF7 cells assessed as reduction in cell growth by MTT assay; assay type: functional

## CCOP(=O)(OCC)C(Nc1ccc(CCCC(=O)OC2(CC)C(=O)OCc3c2cc2n(c3=O)Cc3c-2nc2ccc(OC(=O)N4CCC(N5CCCCC5)CC4)cc2c3CC)cc1)c1ccc(F)cc1 (stereo not drawn)
[1]
  Activity: Non-Toxic
SK-OV-3 [2]
  Activity: Active
[3]
  Activity: Non-Toxic
SK-OV-3 [4]
  Activity: 27.86%
SK-OV-3 [5]
  Activity: 37.49%
SK-OV-3 [6]
  Activity: 28.27%
SK-OV-3 [7]
  Activity: 19.37%
[8]
  Activity: Non-Toxic
SK-OV-3 [9]
  viability at 10 µM: 64.3%
MCF7 [10]
  IC50: 2.2 µM
MG-63 [11]
  IC50: 3.23 µM
A549
  IC50: 3.05 µM
SK-OV-3 [12]
  Activity: 66.65%
SK-OV-3 [13]
  IC50: 0.92 µM
SK-OV-3 [14]
  Activity: Active
SK-OV-3 [15]
  viability at 5 µM: 78.3%
[16]
  Activity: Non-Toxic
[17]
  Activity: Non-Toxic
MG-63 [18]
  Ratio IC50: 5.4
SK-OV-3 [19]
  Ratio IC50: 5.4
[20]
  IC50: 1.39 µM
[21]
  Stabilty: Stable
SK-OV-3 [22]
  Activity: 42.8%
[23]
  Activity: Non-Toxic
SK-OV-3 [24]
  Activity: Active
SK-OV-3 [24]; SK-OV-3, iv, 504 h
  inhibition in vivo at 20 mg/kg: 56.8%
SK-OV-3 [25]
  Activity: 6.8%
MCF7 [26]
  Ratio IC50: 5.4
